# Compound activity from PubChem BioAssay.
# Hck-Nef inh – human Hck-Nef kinase inhibition; P08631; Recombinant Hck-YEEI plus Nef, Z-Lyte FRET kinase assay; inhibition, % at 20 µM; 220,000 compounds, 0.68% hits;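 active = Hck-Nef kinase inhibition above about 50%, limit read from the data; inactive = inhibition below that limit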;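 also: 0% = DMSO with Hck plus Nef and 100% = Hck alone without Nef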
# Biofilm kill mix – mixture kills Candida albicans biofilm cells; AID 1242; 120,000 compounds, 0.02% hits; inhibition, % at 7.6 µM; C. albicans biofilm persisters + clotrimazole, fluorescence viability; primary screen in compound mixtures of four per well;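 also: compounds exposed to preformed 24 h biofilms for 48 h; 0% = untreated biofilm control and 100% = clotrimazole plus chlorhexidine kill blank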
#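 Probe or stimulus – Clotrimazole 50 µg/mL co-treatment · System – C. albicans biofilms · Schedule – 24 h biofilm formation, then 48 h compound exposure, 37 °C · Evaluation – percent inhibition of biofilm viability · Technique – 2-h Alamar Blue fluorescence, 535/590 nm excitation/emission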
# Bim-Mcl-1 – human Bim-Mcl-1 interaction inhibition | Q07820 | Bead-based flow cytometry, Bim peptide-Mcl-1 binding | inhibition, % at 10 µM | 190,000 compounds, 0.1% hits; in the data active = inhibition above about 40%;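 also: 0% = no compound tracer wells and 100% = peptide blocker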
# Target sequence (Q07820 whole entry, looked up): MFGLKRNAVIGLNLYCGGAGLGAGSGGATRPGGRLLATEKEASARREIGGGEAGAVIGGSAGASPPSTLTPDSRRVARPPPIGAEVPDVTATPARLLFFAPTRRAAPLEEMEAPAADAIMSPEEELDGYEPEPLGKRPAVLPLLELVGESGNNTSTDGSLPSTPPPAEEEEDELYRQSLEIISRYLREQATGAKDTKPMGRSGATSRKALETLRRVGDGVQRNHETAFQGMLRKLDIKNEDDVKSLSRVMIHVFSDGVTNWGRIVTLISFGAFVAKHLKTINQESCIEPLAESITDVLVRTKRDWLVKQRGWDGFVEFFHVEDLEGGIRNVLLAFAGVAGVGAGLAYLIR
# 14-3-3 Bad inh – disrupts binding of bovine 14-3-3 zeta to phospho-Bad peptide | TR-FRET 14-3-3zeta/Dy647-pBad peptide displacement, 1 h | inhibition, % at 21.7 µM | 220,000 compounds, 0.71% hits | AID 781;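 active = inhibition above about 70%, limit read from the data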;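 also: 0% = full 14-3-3 plus peptide FRET controls and 100% = background without 14-3-3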
# Target sequence (P63103 whole entry, looked up): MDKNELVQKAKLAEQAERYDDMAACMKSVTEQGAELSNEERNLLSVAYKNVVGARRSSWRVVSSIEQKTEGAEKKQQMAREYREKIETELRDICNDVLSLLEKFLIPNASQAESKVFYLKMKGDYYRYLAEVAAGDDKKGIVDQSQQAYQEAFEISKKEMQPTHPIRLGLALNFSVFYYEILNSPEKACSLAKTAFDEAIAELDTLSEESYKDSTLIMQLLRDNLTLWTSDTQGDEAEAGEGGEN
# Mcl1-Bid inh – Mcl-1/Bid interaction inhibition; Q07820; 220,000 compounds, 0.97% hits; inhibition, % at 21.7 µM; AID 1021; TR-FRET Mcl-1/Bid-Dy647 peptide binding, 1536-well;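 active = compounds that cut the binding signal by more than half at the single screening dose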;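 also: His-tagged Mcl-1 with europium anti-His antibody binding Bid BH3 peptide; 0% = Mcl-1 plus peptide wells and 100% = peptide-only wells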
# Mcl1 Noxa PPI – disrupts binding of human Mcl-1 to Noxa peptide; 220,000 compounds, 1.5% hits; inhibition, % at 21.7 µM; TR-FRET Mcl-1/Noxa peptide binding, 2 h; Q07820;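 active = compounds that cut the protein-peptide binding signal by more than 50% relative to plate controls in a single-dose test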;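 also: His-tagged Mcl-1 with rhodamine Noxa BH3 peptide and terbium anti-His antibody; 0% = Mcl-1 plus Noxa peptide wells and 100% = peptide-only wells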
# Hck-Nef confirm – confirmation of Hck-Nef kinase inhibitors; shares compounds with Hck-Nef inh; Recombinant Hck-YEEI:Nef, Z-Lyte FRET kinase assay; calls only at 10 µM; 1,300 compounds, 28% hits; AID 463188;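 active = average inhibition of at least 50%, with Z-scores no higher than 3 in both the phospho-tyrosine peptide and fluorescence counterscreens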
# Numbers without * were called inactive; i = inactive; · = no result shown; + = active, no number; [ ] = another dose, or the depositor's remark. Rows were chosen to be rich in hits. Some 3.2% of all compounds tested hit in one or more screens of this group.
SMILES,Hck-Nef inh,Biofilm kill mix,Bim-Mcl-1,14-3-3 Bad inh,Mcl1-Bid inh,Mcl1 Noxa PPI,Hck-Nef confirm
O=C(Nc1cccc(S(=O)(=O)N2CCOCC2)c1)c1ccc2ccccc2n1,4,15,·,4,33,24,·
Cc1ccc(NC(=O)c2nc[nH]c2C(=O)N[C@@H](C)C(=O)OC(C)(C)C)cc1,26,12,·,-10,-13,-8,·
COC(=O)CCC(=O)OC1(C)C(=O)C2=COC(c3ccc(OC)cc3)=CC2=C(Br)C1=O (stereo not drawn),93*,7,·,13,-41,50*,+
CCN1CCN(Cc2ccc(NC(=O)c3ccc(C)c(NC(=O)c4cc(-c5ccc(Br)cc5)n[nH]4)c3)cc2C(F)(F)F)CC1,96*,19,·,-17,-21,-11,+
Oc1[nH]c2ccccc2c1C=Nc1ccc2c(c1)OCO2,52*,·,0,-6,-36,27,i
COc1ccc(NS(=O)(=O)c2ccc(O)c(NC(=O)c3cc4c(C)nn(-c5ccc(F)cc5)c4s3)c2)cc1,28,19,2,3,7,65*,·
O=C(CSc1nnnn1-c1cccc2c1CCCC2)N1CCCCC1,5,18,-7,-3,-9,-61,·
COc1ccccc1C(=O)Oc1cc(N)n(S(=O)(=O)c2ccc(C)cc2)n1,94*,·,-3,51,-34,28,+
CSC1=NNC(c2ccc(C(C)(C)C)cc2)=NN1,14,-2,·,-1,-14,3,·
COc1ccc(CN2CCN(S(=O)(=O)c3ccc(NC(C)=O)cc3)CC2)cc1,10,19,·,44,45,12,·
CN1C(=O)/C(=C\c2ccccc2)Sc2ccc(C(=O)N3CCN(c4ccccn4)CC3)cc21,0,·,0,4,0,0,·
Cc1cc(C)c2c(N)c(C(=O)N/N=C/c3cccnc3)sc2n1,73*,10,·,-3,-59,31,i
CC[n+]1ccc(C)c2cc(SC(F)(F)F)ccc21,72*,1,-1,1,-3,-3,i
Cc1ccc(NC(=O)CN2C(=O)S/C(=C\c3cc(C)n(-c4ccc(C(=O)O)cc4)c3C)C2=O)cc1,7,14,-2,1,-40,14,·
COC(=O)c1cc(C(=O)NCCCN2CCOCC2)cc([N+](=O)[O-])c1,-21,14,1,-4,-34,11,·
Cc1cccc2cc(C#N)c(SCC(=O)NCC3CCCO3)nc12 (stereo not drawn),1,12,0,-8,0,16,·
Cc1ccc(C(=O)NC(C)c2nc3ccccc3n2CC(=O)Nc2c(C)cc(C)cc2C)cc1 (stereo not drawn),57*,19,·,25,49,-8,i
Oc1ccc(-c2csc(Nc3ncccn3)n2)cc1O,37,6,0,-7,-47,87*,·
Cc1ccc(C(=O)c2coc3ccc(O)c(Cl)c23)cc1,-15,·,1,·,-72,26,·
Nc1ccc(-c2nc3nc(N)nc(N)c3nc2-c2ccc(N)cc2)cc1,-1,18,·,-15,-38,28,·
CC(C)N(Cc1nc(-c2ccccc2)no1)C(=O)C(Cl)(Cl)Cl,-16,15,0,0,-6,11,·
COc1ccc(N2CCN(Cc3nc4cc(Cl)ccc4c(=O)[nH]3)CC2)cc1,-3,11,3,-13,-29,25,·
CCN1CCN(C(C)C(=O)NC2CCCCC2)CC1 (stereo not drawn),14,12,·,8,10,18,·
COc1cccc(Nc2ncc(C#N)c(N)n2)c1,57*,22,·,-1,-1,6,+
O=C(COC(=O)c1ccc(N2CCOCC2)c([N+](=O)[O-])c1)Nc1ccc2c(c1)OCO2,0,18,1,20,-1,-2,·
SMILES,Hck-Nef inh,Biofilm kill mix,Bim-Mcl-1,14-3-3 Bad inh,Mcl1-Bid inh,Mcl1 Noxa PPI,Hck-Nef confirm
CCCn1nc(NC(=O)C2CCCO2)c2cc3cccc(C)c3nc21 (stereo not drawn),52*,29,·,-7,-11,-16,i
N#C/C(=C\c1ccccc1OCc1ccc(C(=O)O)cc1)C(=O)Nc1ccc(O)cc1,69*,-4,2,-4,-14,12,i
COc1ccc(NC(=O)/C(C#N)=C\c2ccc(OCc3ccc(C(=O)O)cc3)c(OC)c2)cc1,70*,12,-1,-11,-18,46,i
CCOC(=O)C1=C(C)C(c2ccccc2O)NC(=O)N1 (stereo not drawn),57*,·,-5,6,-6,-6,i
Cc1cc(=O)n2[nH]c(C)c(-c3ccccc3)c2n1,-2,·,-5,6,6,9,·
CCOC(=O)c1ccc(NC(=O)Oc2cc(C)c(Cl)cc2C(C)C)cc1,31,23,·,-7,-6,-4,·
O=C(c1c[nH]c(C(=O)C(Cl)(Cl)Cl)c1)c1ccccc1Br,79*,8,1,4,7,28,i
O=C(CS(=O)CC(=O)N(CC(=O)NC1CCCC1)C1CCCC1)Nc1ccc(F)cc1 (stereo not drawn),-1,·,-1,6,-42,10,·
Cc1ccsc1C(=O)OCC(=O)N1CCOCC1,-2,·,-5,-2,67*,2,·
CCN(c1ccc(NC(=O)CCNC(=O)c2ccco2)cc1)C(C)C,6,7,-5,-23,-60,75*,·
COc1ccc(C2=CC3=C(Br)C(=O)C(C)(OC(=O)c4ccc(Cl)nc4)C(=O)C3=CO2)cc1 (stereo not drawn),94*,19,·,15,-10,53*,+
COc1cc(/C=C(\C#N)C(=O)NCCc2ccccc2)cc(OC)c1O,-10,17,-6,8,5,18,·
Cc1cccnc1CN1CCN(Cc2nc(Cc3cccc(F)c3)no2)CC1,13,14,-3,-6,-41,0,·
CCNc1cc2oc(=O)c(CN3CCOCC3)c(C)c2cc1C,82*,·,0,2,-14,13,·
COc1ccc(C2=CC3=C(Br)C(=O)C(C)(OC(=O)C4CCCC4)C(=O)C3=CO2)cc1 (stereo not drawn),82*,18,·,11,-44,27,+
O=C(c1ccco1)N(c1ccccn1)c1ccccn1,1,·,-2,7,0,-10,·
Cc1cc([N+](=O)[O-])cc2c1NC(=O)C2(O)N1CCOCC1 (stereo not drawn),17,12,-2,-13,-9,-12,·
CC1CCN(CCOc2ccccc2-c2ccccc2)CC1,3,18,0,46,28,19,·
COc1ccc(NC(=O)c2cccnc2N2CCOCC2)cc1,-8,15,-1,-11,1,14,·
COc1cccc(CN(C(=O)Cn2nnc(-c3ccccc3F)n2)C(C(=O)NC(C)(C)C)c2ccncc2)c1 (stereo not drawn),22,13,0,-6,-11,7,·
O=[N+]([O-])c1ccc(N/N=C/c2cn(Cc3ccc(F)cc3)c3ccccc23)nc1,7,4,-3,38,94*,57*,·
CCc1ccc(/C=N/Nc2ncnc3nc[nH]c23)cc1,95*,29,·,-2,-8,23,+
NC(=O)c1c(NC(=O)Cn2nc(C(=O)O)c3ccccc3c2=O)sc2c1CCC2,91*,16,·,63,22,30,i
